In test [1] the target is T1, mGlu5 (Rattus norvegicus, UniProt P31424). Put plainly: Agonist Ca2+ mobilization after acute NAM exposure and extensive washes. Format: cell-based. The settings on record: for ΔEmax: change after azido-alkyne 8 (1uM). Background: Calcium flux is commonly read through the fluorescence of an indicator in the cells.
Test [2] deals with T1, mGlu5. Put plainly: Modulation of glutamate concentration-response curves for Ca2+ mobilization. Format: cell-based.
Test [3] concerns the target T1, mGlu5. The class given is cell-based. The note with it: for EC80 glutamate inhibition hill slope: HEK293A-mGlu5-low.
The target of test [4] is T1, mGlu5. In words: [3H]mPEPy inhibition binding, membranes from HEK293A-mGlu5-low. The note with it: for displacement of [3H]mPEPy binding, incubation time 4 h: equilibration time extended to 4 h. An outline of the steps:
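HEK293A-mGlu5-low membranes with ~2 nM [3H]mPEPy and test compound (0.3 nM–30 μM) in Ca2+ assay buffer, RT, 1 h initially, extended to 4 h. […] Filtration on GF/B, ice-cold 0.9% NaCl/50 mM Tris pH 7.4 washes, scintillation counting.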
In general terms: Loss of bound radioactivity is the signal in a displacement assay; it reports binding, not function.

Test [5] concerns the target T1, mGlu5. Format: binding. The settings on record: for [3H]mPEPy binding after pretreatment, three (5 min) washes: 1 μM pretreatment. The procedure, abridged: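 Whole HEK293A-mGlu5-low cells plated at ~200 000 cells/well on poly-D-lysine. Test compound (1 μM) applied 10 min at RT, with or without UV. Washed either 3 × 5 min or 5 × 1 h at RT in Ca2+ assay buffer. Then ~2 nM [3H]mPEPy for 1 h at RT, ice-cold 0.9% NaCl washes, 0.2 M NaOH lysis overnight, liquid scintillation counting.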

The target of test [6] is T1, mGlu5. In words: Agonist activity in mGlu5 intracellular Ca2+ mobilization. The class given is cell-based. The note with it: absence of glutamate.
For test [7], the system named is purified mGlu5.

“Also recorded” adds a separate entry of the source. Read-outs that look alike come from different tables or passages of the source. Bounds are passed on as bounds.

Results on four molecules are retold here after article PMC4981245 (ACS chemical biology, 2016).

T1 sequence (P31424 21-1203): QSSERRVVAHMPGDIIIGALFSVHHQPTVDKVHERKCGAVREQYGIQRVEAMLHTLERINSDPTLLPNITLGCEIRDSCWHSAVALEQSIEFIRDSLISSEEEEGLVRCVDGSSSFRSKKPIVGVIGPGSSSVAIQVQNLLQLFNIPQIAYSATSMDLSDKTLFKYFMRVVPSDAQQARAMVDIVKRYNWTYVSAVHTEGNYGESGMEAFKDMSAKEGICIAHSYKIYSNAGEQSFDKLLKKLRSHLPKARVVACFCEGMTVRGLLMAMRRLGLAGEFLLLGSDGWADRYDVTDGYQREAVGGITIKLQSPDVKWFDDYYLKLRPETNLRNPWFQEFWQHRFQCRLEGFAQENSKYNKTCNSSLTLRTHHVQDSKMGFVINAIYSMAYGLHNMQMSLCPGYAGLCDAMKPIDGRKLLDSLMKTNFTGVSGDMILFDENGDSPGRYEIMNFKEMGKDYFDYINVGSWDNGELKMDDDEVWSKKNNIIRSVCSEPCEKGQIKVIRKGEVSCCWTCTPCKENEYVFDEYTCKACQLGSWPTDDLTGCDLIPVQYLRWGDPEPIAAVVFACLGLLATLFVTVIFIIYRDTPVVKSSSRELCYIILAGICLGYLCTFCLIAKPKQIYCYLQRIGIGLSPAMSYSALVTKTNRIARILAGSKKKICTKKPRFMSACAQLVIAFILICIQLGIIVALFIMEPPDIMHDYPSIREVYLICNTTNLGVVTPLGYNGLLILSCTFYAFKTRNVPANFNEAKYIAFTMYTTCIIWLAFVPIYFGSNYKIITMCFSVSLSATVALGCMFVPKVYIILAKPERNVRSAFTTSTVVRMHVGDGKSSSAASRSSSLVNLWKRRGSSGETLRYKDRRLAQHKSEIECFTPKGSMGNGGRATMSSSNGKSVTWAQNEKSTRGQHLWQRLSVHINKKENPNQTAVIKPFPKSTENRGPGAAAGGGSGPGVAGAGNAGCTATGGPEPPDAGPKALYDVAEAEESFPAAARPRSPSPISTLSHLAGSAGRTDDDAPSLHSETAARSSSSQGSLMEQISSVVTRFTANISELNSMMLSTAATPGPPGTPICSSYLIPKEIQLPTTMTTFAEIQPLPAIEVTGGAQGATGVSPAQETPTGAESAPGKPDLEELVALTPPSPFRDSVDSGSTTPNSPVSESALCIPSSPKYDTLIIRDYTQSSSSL

Take `C[C@@H](NC(=O)c1ccc(C#Cc2cccc(F)c2)cn1)C(C)(C)O` [VU0424465]: the “pEC50 (untreated)” value in test [1] (HEK293A-mGlu5-low, untreated) is on record as 6.60 ± 0.18. Besides, the ΔEmax in test [1] was −18.3 ± 10.8 percentage of the maximum response to glutamate. Further, in test [1] (equilibrium dissociation constant of the agonist, receptor depletion with azido-alkyne 8 (1uM)), the pKA was 6.17 ± 0.25. For the same molecule, the “pEC50 (treated)” value in test [1] (treated with azido-alkyne 8 (1uM)) is 6.11 ± 0.23.
For `N[C@@H](CCC(=O)O)C(=O)O` [glutamate], the ΔEmax in test [1] is reported as −46.3 ± 18.3 percentage of the maximum response to glutamate.
As for `COc1cc(O)c(C(=O)c2ccccc2)cc1S(=O)(=O)O` [compound 4], in test [2], the “fold increase of affinity estimate with 30 min versus 1 min preincubation” value is on record as ~ 10 fold. Moreover, in test [2] (1 min pre-exposure), the “effect on glutamate maximal functional response” value is reported as “complete inhibition”. For the same molecule, in test [2] (affinity estimate pKB, 30 min preincubation, photoprobe preincubation 30 min), the Kb is 0.0363 µM. The “affinity estimate (pKB) fold difference to benzyl ether derivative 3” value in test [2] (allosteric interaction assay, 1 min) is reported as not above 5 fold. In test [3], 0.647 µM corresponded to half-maximal inhibition (IC50), the Kb is 0.891 µM, the “fold less potent than lead NAM 2 at inhibiting EC80 glutamate response” value was ~ 5 fold and the “EC80 glutamate inhibition hill slope” value is −0.91 ± 0.23. Besides, in test [4], the Ki (in general, the equilibrium dissociation constant of an inhibitor or competing ligand from its target) was 0.0251 µM and the “displacement of [3H]mPEPy binding, incubation time 4 h” value is on record as “complete displacement; also recorded: fully displaced”. Besides, the “displacement of [3H]mPEPy binding” value in test [4] (initial assay conditions) is on record as “incomplete displacement”. Further, the “fold higher mGlu5 binding affinity relative to lead NAM 2” value in test [4] (radioligand inhibition binding) worked out at 2 fold. The “[3H]mPEPy binding after pretreatment, three (5 min) washes” value in test [5] is given as “significantly reduced”. Also, in test [5] (absence of UV irradiation), the “[3H]mPEPy binding after extensive wash protocol (five 1 h washes)” value is listed as “concentration-dependently inhibited”. In addition, the “intrinsic agonist activity at mGlu5” value in test [6] is given as “No evidence of agonist activity; also recorded: no intrinsic agonist activity”. Besides, the “Cy5.5 in-gel fluorescence of mGlu5 dimer band” value in test [7] (absence of a competitor, versus vehicle) is listed as “significantly increase”.
With `Cc1cccc(C#Cc2ccccc2)n1` [6 (MPEP), MPEP, reference compound], in test [3], the “EC80 glutamate inhibition hill slope” value is given as −1.53 ± 0.18. For the same molecule, in test [3] (operational model of allosterism applied to EC80 glutamate inhibition curves), the “EC80 glutamate inhibition pKB” value is 7.97 ± 0.16. In test [4], the “displacement of [3H]mPEPy binding, incubation time 4 h” value is listed as “no effect”. The “effect of pre-exposure on potency or maximal response to glutamate or VU0424465” value in test [1] (10 min exposure followed by five extended washes) is on record as “no effect”. Moreover, the “[3H]mPEPy binding after pretreatment, three (5 min) washes” value in test [5] is “reduced [^3H]mPEPy binding to a similar extent”. Besides, the “inhibition of mGlu5 photoaffinity labeling of the clickable photoprobes” value in test [7] (saturating concentration (10 μM)) is on record as “did not inhibit”.
